From ChEMBL document CHEMBL1275591, “Cellular pharmacodynamics of the novel biaryloxazolidinone radezolid: studies with infected phagocytic and nonphagocytic cells, using Staphylococcus aureus, Staphylococcus epidermidis, Listeria monocytogenes, and Legionella pneumophila” (Antimicrob Agents Chemother, 2010)
Values after ≈ are worked out from the molar mass of the structure shown.

Columns and labels:
Legionella pneumophila [1] = assay: Bacteriostatic activity against Legionella pneumophila ATCC 33153 infected in THP1 cells after 48hrs; type: functional, THP-1
Procedure, shortened: (§1)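 Bacteria were phagocytosed by human THP-1 macrophage-like cells, then exposed to a range of drug concentrations for a fixed time: 24 h for S. aureus, S. epidermidis and L. monocytogenes, 48 h for L. pneumophila. Change in CFU versus the initial inoculum was fitted with a sigmoidal curve to give Emin, Emax (relative maximal efficacy), EC50 and static concentration (Cs).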

Staphylococcus aureus [2] = assay: Antimicrobial activity against linezolid-susceptible Staphylococcus aureus SA238 infected in THP1 cells after 24 hrs; type: functional, organism-based; conditions: SA238, THP-1, 24 h; procedure, shortened: as §1
Staphylococcus aureus [3] = assay: Antimicrobial activity against linezolid-resistant Staphylococcus aureus SA040L infected in THP1 cells assessed as log reduction in bacterial count after 24 hrs; type: functional, THP-1; procedure, shortened: as §1
Staphylococcus aureus [4] = assay: Antimicrobial activity against linezolid-susceptible Staphylococcus aureus NRS384 infected in THP1 cells assessed as log reduction in bacterial count after 24 hrs; type: functional, THP-1; procedure, shortened: as §1
Staphylococcus aureus [5] = assay: Antimicrobial activity against linezolid-susceptible Staphylococcus aureus NRS384 infected in THP1 cells after 24 hrs; type: functional, organism-based; conditions: NRS384, THP-1, 24 h; procedure, shortened: as §1
[6] = tested on: Staphylococcus epidermidis; assay: Antimicrobial activity against Staphylococcus epidermidis infected in THP1 cells after 24 hrs; type: functional, organism-based; conditions: THP-1, 24 h; procedure, shortened: as §1
Staphylococcus aureus [7] = assay: Antimicrobial activity against linezolid-susceptible Staphylococcus aureus SA238 infected in THP1 cells at pH 7.4 after 24 hrs; type: functional, organism-based; conditions: SA238, THP-1, 24 h
Staphylococcus aureus [8] = assay: Antimicrobial activity against linezolid-susceptible Staphylococcus aureus ATCC 25923 infected in THP1 cells assessed as log reduction in bacterial count after 24 hrs; type: functional, THP-1; procedure, shortened: as §1
[9] = tested on: Staphylococcus epidermidis; assay: Bacteriostatic activity against Staphylococcus epidermidis infected in THP1 cells after 24 hrs; type: functional, THP-1; procedure, shortened: as §1
[10] = tested on: Staphylococcus epidermidis; assay: Antimicrobial activity against Staphylococcus epidermidis SA362 after 24 hrs; type: functional; conditions: SA362, 24 h
Staphylococcus aureus [11] = assay: Antimicrobial activity against hospital acquired methicillin-resistant, vancomycin resistant Staphylococcus aureus VRS2 after 24 hrs; type: functional; conditions: VRS2, 24 h
Staphylococcus aureus [12] = assay: Bacteriostatic activity against linezolid-resistant Staphylococcus aureus SA238L infected in THP1 cells after 24 hrs; type: functional, THP-1
Procedure, shortened: (§2)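 Human THP-1 myelomonocytic (macrophage-like) cells infected with S. aureus, then exposed 24 h to a range of antibiotic concentrations. CFU change was measured against the initial inoculum. A sigmoidal dose-response curve was fitted to give Emin, Emax and EC50, and the apparent static concentration (Cs) was taken from the fit.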

Listeria monocytogenes [13] = assay: Bacteriostatic activity against Listeria monocytogenes EGD infected in THP1 cells after 24 hrs; type: functional, THP-1; procedure, shortened: as §1
Staphylococcus aureus [14] = assay: Antimicrobial activity against hospital acquired methicillin-resistant Staphylococcus aureus ATCC 33591 after 24 hrs; type: functional; conditions: ATCC 33591, 24 h
Staphylococcus aureus [15] = assay: Bacteriostatic activity against linezolid-susceptible Staphylococcus aureus SA238 infected in THP1 cells at pH 7.4 after 24 hrs; type: functional, THP-1
Legionella pneumophila [16] = assay: Antimicrobial activity against Legionella pneumophila ATCC 33153 infected in THP1 cells after 48hrs; type: functional, organism-based; conditions: ATCC 33153, THP-1, 48 h; procedure, shortened: as §1
Staphylococcus aureus [17] = assay: Antimicrobial activity against linezolid-susceptible Staphylococcus aureus SA040 infected in THP1 cells assessed as log reduction in bacterial count after 24 hrs; type: functional, THP-1; procedure, shortened: as §1
Staphylococcus aureus [18] = assay: Bacteriostatic activity against linezolid-susceptible Staphylococcus aureus SA238 infected in THP1 cells after 24 hrs; type: functional, THP-1; procedure, shortened: as §2
Staphylococcus aureus [19] = assay: Antimicrobial activity against linezolid-resistant Staphylococcus aureus SA238L infected in THP1 cells after 24 hrs; type: functional, organism-based; conditions: THP-1, 24 h; procedure, shortened: as §1
Staphylococcus aureus [20] = assay: Antimicrobial activity against linezolid-susceptible Staphylococcus aureus SA238 infected in THP1 cells assessed as log reduction in bacterial count after 24 hrs; type: functional, THP-1; procedure, shortened: as §1
Staphylococcus aureus [21] = assay: Antimicrobial activity against linezolid-susceptible Staphylococcus aureus ATCC 33591 infected in THP1 cells after 24 hrs; type: functional, organism-based; conditions: ATCC 33591, THP-1, 24 h; procedure, shortened: as §1
Listeria monocytogenes [22] = assay: Antimicrobial activity against Listeria monocytogenes infected in THP1 cells after 24 hrs; type: functional, organism-based; conditions: THP-1, 24 h; procedure, shortened: as §1
Legionella pneumophila [23] = assay: Antimicrobial activity against Legionella pneumophila ATCC 33153 after 48 hrs; type: functional; conditions: ATCC 33153, 48 h
Staphylococcus aureus [24] = assay: Antimicrobial activity against linezolid-resistant Staphylococcus aureus SA040L infected in THP1 cells after 24 hrs; type: functional, organism-based; conditions: THP-1, 24 h; procedure, shortened: as §1
Staphylococcus aureus [25] = assay: Bacteriostatic activity against linezolid-susceptible Staphylococcus aureus ATCC 25923 infected in THP1 cells after 24 hrs; type: functional, THP-1; procedure, shortened: as §2
Listeria monocytogenes [26] = assay: Antimicrobial activity against Listeria monocytogenes EGD after 24 hrs; type: functional
Staphylococcus aureus [27] = assay: Bacteriostatic activity against Staphylococcus aureus infected in THP1 cells after 24 hrs; type: functional, THP-1; procedure, shortened: as §1
Staphylococcus aureus [28] = assay: Antimicrobial activity against linezolid-susceptible Staphylococcus aureus SA040 infected in THP1 cells after 24 hrs; type: functional, organism-based; conditions: SA040, THP-1, 24 h; procedure, shortened: as §1
Staphylococcus aureus [29] = assay: Antimicrobial activity against linezolid-susceptible Staphylococcus aureus SA238 after 24 hrs; type: functional, organism-based; conditions: SA238, 24 h
Staphylococcus aureus [30] = assay: Antimicrobial activity against linezolid-susceptible Staphylococcus aureus NRS18 infected in THP1 cells after 24 hrs; type: functional, organism-based; conditions: NRS18, THP-1, 24 h; procedure, shortened: as §1
Staphylococcus aureus [31] = assay: Bacteriostatic activity against linezolid-susceptible Staphylococcus aureus NRS18 infected in THP1 cells after 24 hrs; type: functional, THP-1; procedure, shortened: as §2
Staphylococcus aureus [32] = assay: Bacteriostatic activity against linezolid-susceptible Staphylococcus aureus SA238 infected in THP1 cells at pH 5.5 after 24 hrs; type: functional, THP-1
Staphylococcus aureus [33] = assay: Antimicrobial activity against linezolid-susceptible Staphylococcus aureus ATCC 25923 infected in THP1 cells after 24 hrs; type: functional, organism-based; conditions: ATCC 25923, THP-1, 24 h; procedure, shortened: as §1
Staphylococcus aureus [34] = assay: Bacteriostatic activity against linezolid-susceptible Staphylococcus aureus NRS384 infected in THP1 cells after 24 hrs; type: functional, THP-1; procedure, shortened: as §2
Staphylococcus aureus [35] = assay: Antimicrobial activity against linezolid-resistant Staphylococcus aureus SA238L infected in THP1 cells assessed as log reduction in bacterial count after 24 hrs; type: functional, THP-1; procedure, shortened: as §1
Staphylococcus aureus [36] = assay: Antimicrobial activity against linezolid-susceptible Staphylococcus aureus NRS18 infected in THP1 cells assessed as log reduction in bacterial count after 24 hrs; type: functional, THP-1; procedure, shortened: as §1
Staphylococcus aureus [37] = assay: Bacteriostatic activity against linezolid-susceptible Staphylococcus aureus SA238 after 24 hrs; type: functional
Procedure, shortened: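 Extracellular concentration-response in Mueller-Hinton broth over 24 h. Change in CFU was fitted to a sigmoidal function, and the apparent static concentration (Cs) was derived from the fit.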

Staphylococcus aureus [38] = assay: Bacteriostatic activity against linezolid-resistant Staphylococcus aureus SA040L infected in THP1 cells after 24 hrs; type: functional, THP-1; procedure, shortened: as §2
Staphylococcus aureus [39] = assay: Bacteriostatic activity against linezolid-susceptible Staphylococcus aureus ATCC 33591 infected in THP1 cells after 24 hrs; type: functional, THP-1; procedure, shortened: as §2
Staphylococcus aureus [40] = assay: Antimicrobial activity against Linezolid resistant hospital acquired methicillin-resistant Staphylococcus aureus SA238L after 24 hrs; type: functional
Staphylococcus aureus [41] = assay: Antimicrobial activity against linezolid-susceptible Staphylococcus aureus ATCC 33591 infected in THP1 cells assessed as log reduction in bacterial count after 24 hrs; type: functional, THP-1; procedure, shortened: as §1
Staphylococcus aureus [42] = assay: Antimicrobial activity against linezolid-susceptible Staphylococcus aureus SA238 infected in THP-1 cells at pH 5.5 after 24 hrs; type: functional, organism-based; conditions: SA238, THP-1, 24 h
Staphylococcus aureus [43] = assay: Antimicrobial activity against hospital acquired methicillin-resistant, vancomycin resistant Staphylococcus aureus VRS1 after 24 hrs; type: functional; conditions: VRS1, 24 h
Staphylococcus aureus [44] = assay: Antimicrobial activity against linezolid resistant methicillin-susceptible Staphylococcus aureus SA040L after 24 hrs; type: functional
Staphylococcus aureus [45] = assay: Bacteriostatic activity against linezolid-susceptible Staphylococcus aureus SA040 infected in THP1 cells after 24 hrs; type: functional, THP-1; procedure, shortened: as §2
Staphylococcus aureus [46] = assay: Antimicrobial activity against Staphylococcus aureus infected in THP1 cells after 24 hrs; type: functional, organism-based; conditions: THP-1, 24 h; procedure, shortened: as §1

CC(=O)NC[C@H]1CN(c2ccc(N3CCOCC3)c(F)c2)C(=O)O1 [LINEZOLID]
Activity (Legionella pneumophila [1]): 5.14 mg/L | EC50 (Staphylococcus aureus [2]): 0.7 µg/mL (≈ 2.07 µM) | log10cfu (Staphylococcus aureus [3]): -0.69 | log10cfu (Staphylococcus aureus [4]): -0.41 | EC50 (Staphylococcus aureus [5]): 0.4 µg/mL (≈ 1.19 µM) | EC50 [6]: 2.99 µg/mL (≈ 8.86 µM) | EC50 (Staphylococcus aureus [7]): 0.35 µg/mL (≈ 1.04 µM) | log10cfu (Staphylococcus aureus [8]): -0.37 | Activity [9]: 0.49 mg/L | MIC [10]: 1 µg/mL (≈ 2.96 µM) | MIC (Staphylococcus aureus [11]): 1 µg/mL (≈ 2.96 µM) | Activity (Staphylococcus aureus [12]): >100 mg/L | Activity (Listeria monocytogenes [13]): 5.47 mg/L | MIC (Staphylococcus aureus [14]): 1 µg/mL (≈ 2.96 µM) | Activity (Staphylococcus aureus [15]): 2.26 mg/L | EC50 (Legionella pneumophila [16]): 8.45 µg/mL (≈ 25 µM) | log10cfu (Staphylococcus aureus [17]): -0.91 | Activity (Staphylococcus aureus [18]): 4.55 mg/L | EC50 (Staphylococcus aureus [19]): 0.29 µg/mL (≈ 0.86 µM) | log10cfu (Staphylococcus aureus [20]): -0.42 | EC50 (Staphylococcus aureus [21]): 0.47 µg/mL (≈ 1.39 µM) | EC50 (Listeria monocytogenes [22]): 0.62 µg/mL (≈ 1.84 µM) | MIC (Legionella pneumophila [23]): 4 µg/mL (≈ 11.9 µM) | EC50 (Staphylococcus aureus [24]): 2.78 µg/mL (≈ 8.24 µM) | Activity (Staphylococcus aureus [25]): 4.27 mg/L | MIC (Listeria monocytogenes [26]): 1 µg/mL (≈ 2.96 µM) | Activity (Staphylococcus aureus [27]): 4.27 mg/L | EC50 (Staphylococcus aureus [28]): 0.63 µg/mL (≈ 1.87 µM) | EC50 (Staphylococcus aureus [29]): 0.7 µg/mL (≈ 2.07 µM) | EC50 (Staphylococcus aureus [30]): 0.84 µg/mL (≈ 2.49 µM) | Activity (Staphylococcus aureus [31]): 2.77 mg/L | Activity (Staphylococcus aureus [32]): 1.09 mg/L | EC50 (Staphylococcus aureus [33]): 0.63 µg/mL (≈ 1.87 µM) | Activity (Staphylococcus aureus [34]): 2.3 mg/L | log10cfu (Staphylococcus aureus [35]): 0.27 | log10cfu (Staphylococcus aureus [36]): -0.69 | Activity (Staphylococcus aureus [37]): 4.55 mg/L | Activity (Staphylococcus aureus [38]): 10.15 mg/L | Activity (Staphylococcus aureus [39]): 2.95 mg/L | MIC (Staphylococcus aureus [40]): 16 µg/mL (≈ 47.4 µM) | log10cfu (Staphylococcus aureus [41]): -0.39 | EC50 (Staphylococcus aureus [42]): 0.18 µg/mL (≈ 0.534 µM) | MIC (Staphylococcus aureus [43]): 1 µg/mL (≈ 2.96 µM) | MIC (Staphylococcus aureus [44]): 16 µg/mL (≈ 47.4 µM) | Activity (Staphylococcus aureus [45]): 1.59 mg/L | EC50 (Staphylococcus aureus [46]): 0.63 µg/mL (≈ 1.87 µM)
